Compound activity (PubChem BioAssay)
PG9 binder: binds the HIV-1 gp120 antibody PG9; TR-FRET gp120-PG9 antibody binding; inhibition, % at 6.7 µM; hit rate 0.43% among 360,000; in the data active = inhibition above about 8.5%
Rev-erbA mod: modulators of human Rev-erb alpha DNA binding; P20393; Rev-erbα–FITC-DNA binding, fluorescence polarization, 90 min; activity, % at 10 µM; hit rate 0.79% among 370,000; AID 1259318;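 active = activity above about 14%, limit read from the data; passing the limit was not always enough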;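 also: 0% = DMSO wells with 35 nM protein and 100% = DMSO wells with 750 nM protein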
Target sequence (P20393 whole entry, looked up): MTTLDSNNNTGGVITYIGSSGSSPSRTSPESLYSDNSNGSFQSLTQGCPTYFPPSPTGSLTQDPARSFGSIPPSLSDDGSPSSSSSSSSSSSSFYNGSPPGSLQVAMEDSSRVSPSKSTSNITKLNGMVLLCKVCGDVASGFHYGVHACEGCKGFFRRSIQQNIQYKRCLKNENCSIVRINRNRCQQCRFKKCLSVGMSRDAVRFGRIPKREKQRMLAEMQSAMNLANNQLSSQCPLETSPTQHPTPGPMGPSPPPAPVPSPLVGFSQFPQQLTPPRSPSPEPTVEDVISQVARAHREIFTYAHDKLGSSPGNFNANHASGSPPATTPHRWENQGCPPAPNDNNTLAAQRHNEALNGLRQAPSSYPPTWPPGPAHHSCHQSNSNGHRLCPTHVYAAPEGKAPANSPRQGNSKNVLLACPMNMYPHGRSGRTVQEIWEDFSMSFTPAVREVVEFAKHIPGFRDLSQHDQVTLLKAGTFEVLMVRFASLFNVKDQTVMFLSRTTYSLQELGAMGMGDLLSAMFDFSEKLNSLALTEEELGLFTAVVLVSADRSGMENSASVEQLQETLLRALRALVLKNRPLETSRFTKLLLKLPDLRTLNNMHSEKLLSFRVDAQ
NR2E3 ag-1: agonists of human nuclear receptor NR2E3. Q9Y5X4. GST-NR2E3/biotin-RetCOR TR-FRET, 1536-well. inhibition of corepressor binding, % at 4.78 µM. hit rate 0.12% among 320,000. AID 2300;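 active = percent inhibition above the cutoff of mean plus 3 SD of all tested compounds, set per screening campaign, cut at about 20% in these data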;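 also: 0% = DMSO wells and 100% = biotin wells as full block of FRET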
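Test system – NR2E3–RetCOR corepressor complex · Quantity – NR2E3 fusion 1.35 nM · Buffer or medium – Tris pH 7.5 · Incubation – Compound–protein incubation for 5 h at 4 °C · Technique – TR-FRET, Eu(K)-anti-GST donor, streptavidin-D2 acceptor, ex 340, em 617/671 nm · Evaluation – percent inhibition of 671/617 nm emission ratio versus biotin and DMSO controls · Plate – 1536-well format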
MC4R ag barr: human MC4R agonism via beta-arrestin | hit rate 0.98% among 360,000 | P32245 | AID 540308 | activation, % at 8.9 µM | U2OS MC4R beta-arrestin complementation, luminescence; percent of melanotan II response, DMSO zero;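 active = activation above a per-plate cutoff, the mean activation of sample wells on that plate plus 3 SD, cut at about 8% in these data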
NR2E3 ag-2: agonists of human NR2E3 nuclear receptor; Q9Y5X4; CHO-S Gal4-NCOR/VP16-NR2E3 two-hybrid, luciferase; inhibition of corepressor binding, % at 3.98 µM; hit rate 0.35% among 360,000;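 active = inhibition above the mean of all tested compounds plus 3 SD, cut at about 70% in these data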;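 also: 0% = DMSO with NR2E3 transfected cells and 100% = cells lacking NR2E3 construct; higher means lower luciferase signal from less NR2E3 corepressor binding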
MC4R antag cAMP: blocks human MC4R cAMP signaling | P32245 | MC4R-expressing cells, MTII-stimulated cAMP, LANCE TR-FRET | inhibition, % at 6.5 µM | hit rate 0.48% among 360,000 | AID 540295;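 active = inhibition above its plate's cutoff, the mean of tested wells on that plate plus 3 SD, cut at about 29% in these data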;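 also: 0% = Melanotan II alone and 100% = Melanotan II plus saturating MCL0020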
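system = U2OS cells with stable human MC4R expression | also added = Melanotan II challenge after compound preincubation | dosing = one concentration, 6.5 µM nominal | incubation = compound 30 min, challenge 1 h, detection 1 h | measured by = TR-FRET with Eu-cAMP and labeled anti-cAMP, 671 nm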
NR2E3 ag conf: confirmation of human NR2E3 agonists | shares compounds with NR2E3 ag-2 | CHO-S mammalian two-hybrid NR2E3-NCOR, luciferase luminescence | hit rate 51% among 2,300 | inhibition, % at 3.98 µM;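 active = average inhibition above a cutoff equal to the mean inhibition of all tested compounds plus one SD, cut at about 70% in these data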;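 also: 0% = DMSO in NR2E3 cells and 100% = DMSO in cells lacking NR2E3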
GAL4-VP16 luc: GAL4-VP16 reporter inhibition in NR2E3 agonist counterscreen. shares compounds with NR2E3 ag-2. CHO-S GAL4-VP16 luciferase reporter, luminescence. inhibition, % at 3.98 µM. hit rate 29% among 2,300;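 active = mean inhibition above a cutoff equal to the average over all tested compounds plus one standard deviation, cut at about 70% in these data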;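 also: luciferase from a UAS reporter driven by GAL4-VP16 transactivation; 0% = DMSO with VP16-transfected cells and 100% = DMSO with cells lacking VP16; higher means less reporter light so more repression of VP16 activity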
* marks the source's active call; other numbers are inactive results; / = no result shown. Hits are enriched below; roughly 2.7% of the tested compounds scored in any of these assays.

SMILES	PG9 binder	Rev-erbA mod	NR2E3 ag-1	MC4R ag barr	NR2E3 ag-2	MC4R antag cAMP	NR2E3 ag conf	GAL4-VP16 luc
CC(=O)c1c(C)[nH]c(C(=O)OCc2csc(CC(=O)Nc3ccccc3C)n2)c1C	-1	-2	/	0	43	1	/	/
Nc1nc2cc(Cl)ccc2cc1C(=O)NCCCc1ccccc1	/	/	/	/	82*	/	87*	78*
COC(=O)c1cc(S(=O)(=O)N2CCN(c3ccccc3F)CC2)c[nH]1	-2	2	1	0	-3	1	/	/
Cc1noc(C)c1COC(=O)c1ccccc1Sc1ccccc1C#N	2	10	3	0	-12	-1	/	/
O=C1c2ccccc2C2(c3ccccc3)NCCN12 (centres undefined)	2	7	3	-2	-1	1	/	/
Cc1ccc(NC(=O)CN2C(=O)S/C(=C\c3ccccn3)C2=O)cc1	0	2	-3	-2	-5	8	/	/
COC(=O)c1ccc(NC(=O)CSc2nc3[nH]ncc3c(=O)[nH]2)cc1	1	-1	2	0	2	-5	/	/
Cc1ccc(S(=O)(=O)Nc2nc(C)c(C(=O)NNS(=O)(=O)c3cc(C)ccc3C)s2)cc1	-1	-2	2	-2	-1	-5	/	/
Cc1cccc(N(Cc2cc3ccc(C)cc3[nH]c2=O)S(=O)(=O)c2ccccc2)c1	-1	21	1	2	-17	-5	/	/
COC(=O)[C@]1(C)CCC[C@@]2(C)C3CC[C@@]4(C)C[C@]3(CCC21)CC(=O)N4 (some centres undefined)	1	-2	1	-2	3	3	/	/
CC(NC(=O)c1ccccc1Cl)NC(=O)c1ccccc1Cl	0	3	/	-1	-43	5	/	/
Cc1sc2ncnc(NCc3ccccc3)c2c1C	-1	3	2	-1	67	0	89*	71*
O=C(CCl)NC(Cc1ccccc1)c1ccccc1 (centres undefined)	-1	0	-3	-1	3	8	/	/
Cc1cc(N2CCN(C/C=C/c3ccccc3)CC2)n2ncnc2n1	0	-2	3	-2	49	7	34	51
CCN(CC)S(=O)(=O)c1ccc(N2CCN(c3ccccc3OC)CC2)c(N)c1	1	-5	2	-1	105*	-7	93*	74*
COc1ccc(-c2ccc(C(=O)Nc3cccc(F)c3)c3occc23)c(C)c1	-3	-1	/	0	-118	26	/	/
Fc1ccc(Nc2nc(NCc3ccccc3)nc3ccsc23)cc1	1	-2	/	0	55	6	59	41
Cc1ccc([C@H]2C(C(=O)O)=CC[C@@H](c3ccc(Cl)cc3)N2S(=O)(=O)c2ccccc2C)cc1	/	/	/	0	48	-5	28	31
C#Cc1cccc(Nc2nc(NCc3ccccc3)nc3ccsc23)c1	0	-1	/	-2	61	11	84*	44
COc1cnc(-c2ccccn2)nc1Oc1c(C)cccc1C	-1	7	0	-6	57	11	28	-6
O=C1NC2(CCC3(CC2)OCCO3)NN1c1ccccc1	0	5	-1	-2	-11	3	/	/
CC1C(=O)N(Cc2cn(CCC3OCCCO3)nn2)CCS(=O)(=O)N1Cc1ccc(-c2ccc(Cl)c(Cl)c2)cc1 (centres undefined)	0	8	/	-1	68	12	93*	77*
COc1cc(C)c(CN2CCN(CC(=O)Nc3ccccc3C(=O)NC3CC3)CC2)cc1OC	-1	-7	1	0	18	-2	/	/
COC(=O)c1c(NC(=O)c2ccc(C(=O)c3ccccc3)cc2)sc2c1CC(C)(C)NC2(C)C	-1	-7	/	-1	-12	7	/	/
COc1ccc(Oc2nc(-c3ccccn3)ncc2OC)cc1	-3	-3	1	-1	73*	2	21	-26
SMILES	PG9 binder	Rev-erbA mod	NR2E3 ag-1	MC4R ag barr	NR2E3 ag-2	MC4R antag cAMP	NR2E3 ag conf	GAL4-VP16 luc
CCSc1nnc(NC(=O)c2cnccn2)s1	/	/	1	/	/	/	/	/
Cc1ccc(N=c2c([N+](=O)[O-])nn(-c3ccc4c(c3)OCCO4)n2O)cc1F	-2	-4	1	2	82*	10	63	49
COC(=O)C[C@@H]1CC[C@@H]2[C@@H](COc3ccc(NS(=O)(=O)c4ccc(F)cc4)cc3C(=O)N2C)O1	/	6	/	/	/	/	/	/
CCOC(=O)c1cnc(-n2nc(C)cc2C)nc1NC1CCCC1	0	5	2	2	94*	6	30	0
COCCCNC(=S)N1CCN(c2nc(-c3ccc(Cl)cc3)cs2)CC1	0	1	/	-1	65	3	73*	53
COc1ccc(OC)c(NC(=O)CCN2CCN(c3ccccc3OC)CC2)c1	-2	-6	-2	-1	-23	-3	/	/
Cc1cc(C)c(S(=O)(=O)/N=C2/C=C(Sc3ncn[nH]3)C(=O)c3ccccc32)cc1C	0	10	9	-4	102*	62*	49	-12
c1ccc(CNc2nc(NCCc3ccncc3)c3sccc3n2)cc1	0	-1	/	4	81*	1	52	55
Cc1onc(-c2ccccc2Cl)c1C(=O)NNC(=O)c1cccc(F)c1	-1	7	-1	-1	-15	13	/	/
O=C(c1ccco1)N1N=C(c2cccs2)CC1c1ccco1 (centres undefined)	-1	4	-2	-2	3	-7	/	/
COc1ccc(S(=O)(=O)N2CCCCCC2)cc1C(=O)NCc1ccc(C)cc1	0	-1	-1	1	20	0	/	/
COc1ccc(CCNC(=O)c2ccc(Cl)cc2)cc1	-1	-4	0	0	-10	4	/	/
COc1ccc(NC(=O)c2csc(Cc3ccc(Cl)cc3)n2)cc1	-1	-4	2	-4	15	-3	/	/
Cc1cc(N2CCOCC2)nc(NCc2ccccc2)n1	0	4	3	0	53	2	53	60
O=C(Nc1ccc(F)cc1F)N1CCCN(c2ccc(C(F)(F)F)cn2)CC1	-1	1	0	-1	21	7	/	/
